Assay results published in ChEMBL document CHEMBL1137710, “Synthesis and in vitro antitumor activity of new quinoxaline derivatives” (2009).

Legend:
Format in all cases: functional
SNB-19 = test: Growth inhibition of human SNB19 cells after 48 hrs by sulforhodamine B assay; conditions: SNB-19, 48 h
Outline: (§1)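 Run in the NCI 60-human-tumour-cell-line panel, tested over a 5-log dose range. Dose–response curves gave three values per cell line, each as a log10 molar concentration: GI50 (50% inhibition of net cell growth), TGI (total inhibition of net growth) and LC50 (50% net cell death). The mean graph midpoint is the arithmetic mean over all lines, with insensitive lines entered at the highest concentration tested.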

UACC-257 = test: Growth inhibition of human UACC257 cells after 48 hrs by sulforhodamine B assay; conditions: UACC-257, 48 h; outline: as §1
A549 = test: Growth inhibition of human A549 cells after 48 hrs by sulforhodamine B assay; conditions: A549, 48 h
Outline: (§2)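 NCI 60-human-tumor-cell-line panel, with compounds tested over a 5-log dose range. Values are taken from dose-response curves as log10 molar concentrations: GI50 is 50% net growth inhibition, TGI is total growth inhibition, and LC50 is 50% net cell death.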

COLO 205 = test: Growth inhibition of human COLO205 cells after 48 hrs by sulforhodamine B assay; conditions: COLO 205, 48 h; outline: as §2
MCF7 [1] = test: Growth inhibition of human MCF7 cells after 48 hrs by sulforhodamine B assay; conditions: MCF7, 48 h; outline: as §2
OVCAR-8 = test: Growth inhibition of human OVCAR8 cells after 48 hrs by sulforhodamine B assay; conditions: OVCAR-8, 48 h; outline: as §2
NCI-H23 = test: Growth inhibition of human NCI-H23 cells after 48 hrs by sulforhodamine B assay; conditions: NCI-H23, 48 h; outline: as §2
MCF7 [2] = test: Anticancer activity against human MCF7 cells assessed as cell growth at 100 uM after 48 hrs by sulforhodamine B assay; conditions: MCF7, 48 h, read-out: Activity
HCT-116 = test: Growth inhibition of human HCT116 cells after 48 hrs by sulforhodamine B assay; conditions: HCT-116, 48 h; outline: as §2
[3] = Growth inhibition of human […] cells after 48 hrs by sulforhodamine B assay; outline: as §2
MDA-MB-231 = test: Growth inhibition of human MDA-MB-231 cells after 48 hrs by sulforhodamine B assay; conditions: MDA-MB-231, 48 h; outline: as §2
SF-295 = test: Growth inhibition of human SF295 cells after 48 hrs by sulforhodamine B assay; conditions: SF-295, 48 h; outline: as §2
NCI-H460 [4] = test: Anticancer activity against human NCI-H460 cells assessed as cell growth at 100 uM after 48 hrs by sulforhodamine B assay; conditions: NCI-H460, 48 h, read-out: Activity
OVCAR-4 = test: Growth inhibition of human OVCAR4 cells after 48 hrs by sulforhodamine B assay; conditions: OVCAR-4, 48 h; outline: as §2
SF-268 [5] = test: Growth inhibition of human SF268 cells after 48 hrs by sulforhodamine B assay; conditions: SF-268, 48 h; outline: as §2
TK-10 = test: Growth inhibition of human TK10 cells after 48 hrs by sulforhodamine B assay; conditions: TK-10, 48 h; outline: as §1
M14 = test: Growth inhibition of human M14 cells after 48 hrs by sulforhodamine B assay; conditions: M14, 48 h; outline: as §2
SK-OV-3 = test: Growth inhibition of human SKOV3 cells after 48 hrs by sulforhodamine B assay; conditions: SK-OV-3, 48 h; outline: as §2
PC-3 = test: Growth inhibition of human PC3 cells after 48 hrs by sulforhodamine B assay; conditions: PC-3, 48 h; outline: as §2
NCI-H460 [6] = test: Growth inhibition of human NCI-H460 cells after 48 hrs by sulforhodamine B assay; conditions: NCI-H460, 48 h; outline: as §2
SW-620 = test: Growth inhibition of human SW620 cells after 48 hrs by sulforhodamine B assay; conditions: SW-620, 48 h; outline: as §1
DU-145 = test: Growth inhibition of human DU145 cells after 48 hrs by sulforhodamine B assay; conditions: DU-145, 48 h; outline: as §2
SK-MEL-28 = test: Growth inhibition of human SK-MEL-28 cells after 48 hrs by sulforhodamine B assay; conditions: SK-MEL-28, 48 h; outline: as §2
IGROV-1 = test: Growth inhibition of human IGROV1 cells after 48 hrs by sulforhodamine B assay; conditions: IGROV-1, 48 h; outline: as §2
RXF 393 = test: Growth inhibition of human RXF393 cells after 48 hrs by sulforhodamine B assay; conditions: RXF 393, 48 h; outline: as §2
MDA-MB-435 = test: Growth inhibition of human MDA-MB-435 cells after 48 hrs by sulforhodamine B assay; conditions: MDA-MB-435, 48 h; outline: as §2
UACC-62 = test: Growth inhibition of human UACC62 cells after 48 hrs by sulforhodamine B assay; conditions: UACC-62, 48 h; outline: as §1
SK-MEL-5 = test: Growth inhibition of human SK-MEL-5 cells after 48 hrs by sulforhodamine B assay; conditions: SK-MEL-5, 48 h; outline: as §2
SF-268 [7] = test: Anticancer activity against human SF268 cells assessed as cell growth at 100 uM after 48 hrs by sulforhodamine B assay; conditions: SF-268, 48 h, read-out: Activity
U-251 = test: Growth inhibition of human U251 cells after 48 hrs by sulforhodamine B assay; conditions: U-251, 48 h; outline: as §1
[8] = read-out: pLC50 (the source's name) (converted)

For `Nc1cc(N)c2nc(-c3ccccc3)c(Oc3ccc(Cl)c(Cl)c3)nc2c1`, the GI50 (SNB-19) was 20.9 µM, the LC50 (SNB-19) was greater than 100 µM and the TGI (SNB-19; read-out: pTGI (converted)) was 52.5 µM. It also gave a GI50 (UACC-257) of 28.2 µM, a CC50 (UACC-257; [8]) greater than 100 µM and a TGI (UACC-257; read-out: pTGI (converted)) of 87.1 µM. The GI50 (A549) was 18.2 µM, the LC50 (A549) was greater than 100 µM and the TGI (A549; read-out: pTGI (converted)) was 43.7 µM. For the same compound, the GI50 (COLO 205) was 20.4 µM, the LC50 (50% net cell kill) (COLO 205) was greater than 100 µM and the TGI (COLO 205; read-out: pTGI (converted)) was 67.6 µM. For the same compound, the GI50 (MCF7 [1]) was 14.1 µM, the CC50 (MCF7 [1]; [8]) was greater than 100 µM and the TGI (MCF7 [1]; read-out: pTGI (converted)) was 70.8 µM. The GI50 (OVCAR-8) was 28.2 µM, the CC50 (OVCAR-8; [8]) was greater than 100 µM and the TGI (OVCAR-8; read-out: pTGI (converted)) was 89.1 µM. For the same compound, the GI50 (NCI-H23) was 15.5 µM, the LC50 (50% net cell kill concentration) (NCI-H23) was greater than 100 µM and the TGI (NCI-H23; read-out: pTGI (converted)) was 39.8 µM. For the same compound, the growth at 100 µM (MCF7 [2]) was 2%, the GI50 (HCT-116) was 15.8 µM and the LC50 (concentration causing 50% net cell death) (HCT-116) was greater than 100 µM. It also gave a TGI (HCT-116; read-out: pTGI (converted)) of 47.9 µM, a GI50 [3] of 3.47 µM and an LC50 [3] greater than 100 µM. The TGI ([3]; read-out: pTGI (converted)) was greater than 100 µM, the GI50 (MDA-MB-231) was 10.2 µM and the CC50 (MDA-MB-231; [8]) was 66.1 µM. The TGI (MDA-MB-231; read-out: pTGI (converted)) was 26.3 µM, the GI50 (SF-295) was 13.8 µM and the LC50 (50% net cell kill) (SF-295) was 69.2 µM. For the same compound, the TGI (SF-295; read-out: pTGI (converted)) was 30.9 µM, the growth at 100 µM (NCI-H460 [4]) was 0% and the GI50 (OVCAR-4) was 33.1 µM. It also gave a CC50 (OVCAR-4; [8]) greater than 100 µM, a TGI (OVCAR-4; read-out: pTGI (converted)) greater than 100 µM and a GI50 (SF-268 [5]) of 17 µM. For the same compound, the LC50 (SF-268 [5]) was greater than 100 µM, the TGI (SF-268 [5]; read-out: pTGI (converted)) was 52.5 µM and the GI50 (TK-10) was 24.5 µM. It also gave a CC50 (TK-10; [8]) greater than 100 µM, a TGI (TK-10; read-out: pTGI (converted)) of 63.1 µM and a GI50 (M14) of 14.1 µM. The CC50 (M14; [8]) was greater than 100 µM, the TGI (M14; read-out: pTGI (converted)) was 70.8 µM and the GI50 (SK-OV-3) was 24 µM. It also gave a CC50 (SK-OV-3; [8]) greater than 100 µM, a TGI (SK-OV-3; read-out: pTGI (converted)) of 66.1 µM and a GI50 (PC-3) of 3.02 µM. For the same compound, the CC50 (PC-3; [8]) was greater than 100 µM, the TGI (PC-3; read-out: pTGI (converted)) was 14.5 µM and the GI50 (NCI-H460 [6]) was 18.2 µM. The LC50 (50% net cell kill) (NCI-H460 [6]) was greater than 100 µM, the TGI (NCI-H460 [6]; read-out: pTGI (converted)) was 70.8 µM and the GI50 (SW-620) was 9.77 µM. It also gave a CC50 (SW-620; [8]) of 91.2 µM, a TGI (SW-620; read-out: pTGI (converted)) of 30.2 µM and a GI50 (DU-145) of 29.5 µM. For the same compound, the CC50 (DU-145; [8]) was greater than 100 µM, the TGI (DU-145; read-out: pTGI (converted)) was greater than 100 µM and the GI50 (SK-MEL-28) was 21.4 µM. The CC50 (SK-MEL-28; [8]) was greater than 100 µM, the TGI (SK-MEL-28; read-out: pTGI (converted)) was 64.6 µM and the GI50 (IGROV-1) was 11.5 µM. The CC50 (IGROV-1; [8]) was 91.2 µM, the TGI (IGROV-1; read-out: pTGI (converted)) was 32.4 µM and the GI50 (RXF 393) was 6.03 µM. For the same compound, the CC50 (RXF 393; [8]) was greater than 100 µM, the TGI (RXF 393; read-out: pTGI (converted)) was 58.9 µM and the GI50 (MDA-MB-435) was 5.01 µM. The CC50 (MDA-MB-435; [8]) was 93.3 µM, the TGI (MDA-MB-435; read-out: pTGI (converted)) was 20.9 µM and the GI50 (UACC-62) was 16.2 µM. It also gave a CC50 (UACC-62; [8]) greater than 100 µM, a TGI (UACC-62; read-out: pTGI (converted)) of 47.9 µM and a GI50 (SK-MEL-5) of 9.77 µM. The CC50 (SK-MEL-5; [8]) was 83.2 µM, the TGI (SK-MEL-5; read-out: pTGI (converted)) was 28.8 µM and the growth at 100 µM (SF-268 [7]) was 0%. The GI50 (U-251) was 12 µM, the LC50 (50% net cell kill) (U-251) was 83.2 µM and the TGI (U-251; read-out: pTGI (converted)) was 31.6 µM.
